Test results reported in publication PMC7810645 (Targeted Oncology, 2020).
Read-outs that look alike come from different tables or passages of the source.

Tests used:
[1] = system: patients with recurrent, platinum-sensitive ovarian cancer; settings: niraparib 300 mg daily + bevacizumab 15 mg/kg d1 q21d vs niraparib 300 mg daily alone; cited from earlier work
patients [2] = settings: cited from earlier work
patients [3] = settings: rucaparib 600 mg BID single agent, ARIEL3; cited from earlier work
[4] = Rucaparib plasma pharmacokinetics in patients; format: in vivo, human; settings: for AUC(0-t) / Tmax / Cmax: human, plasma, oral; for Tmax: mean (±SD)
Outline: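 Oral dosing was 400, 500 or 600 mg BID. Cycle 1 blood was drawn on day −7 (first dose, before bevacizumab), day 1 (bevacizumab infusion) and day 21, at 1, 2, 3, 4, 6, 8 and 24 h post-dose. Plasma was assayed by validated HPLC-MS. Day −7 yielded Cmax, Tmax and AUC0–8h, and days 1/21 gave steady-state Cmax, Cmin and AUC, all by noncompartmental analysis. Summaries were mean, SD, CV, median and geometric mean.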

[5] = system: patients with high-grade epithelial ovarian, fallopian tube, or primary peritoneal cancer; format: in vivo, human
Outline: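 Patients had newly diagnosed stage IIIB–IV disease, ECOG 0–1 and no prior anticancer therapy. All received six cycles of carboplatin AUC 5 plus paclitaxel 175 mg/m2 and bevacizumab, each d1 q21d. Oral maintenance drug began within 9 weeks, continuous BID in 28-day cycles, first dose 7 days before bevacizumab. Three-patient cohorts (Fibonacci triplets). DLTs were assessed over the first two cycles, with AEs graded by CTCAE v4.03.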

[6] = steady state, day 1 (bevacizumab infusion), 400 mg BID, n 3
[7] = steady state, day 1 (bevacizumab infusion), 500 mg BID, n 3
[8] = steady state, day 1 (bevacizumab infusion), 600 mg BID, n 3
[9] = steady state, day 21, with bevacizumab, 400 mg BID, n 2
[10] = steady state, day 21, with bevacizumab, 500 mg BID, n 3
[11] = steady state, day 21, with bevacizumab, 600 mg BID, n 2
[12] = rucaparib 400 mg BID (n = 3) + bevacizumab
[13] = rucaparib 500 mg BID (n = 3) + bevacizumab
[14] = rucaparib 600 mg BID (n = 3) + bevacizumab

NC(=O)c1cccc2cn(-c3ccc([C@@H]4CCCNC4)cc3)nc12 [niraparib]
PFS adjusted hazard ratio [1]: 0.35 | incidence of thrombocytopenia and hypertension (patients [2]; vs olaparib or rucaparib): higher incidence

CNCc1ccc(-c2[nH]c3cc(F)cc4c3c2CCNC4=O)cc1 [rucaparib]
patients with dose reduction due to a TEAE (patients [3]): 55% | patients with grade 3 or higher TEAEs (patients [3]): 56% | patients with grade 3 or higher anemia (patients [3]): 19% | incidence of increased alanine/aspartate aminotransferase levels (patients [2]; vs olaparib or niraparib): higher incidence | range of trough concentrations ([4]; 400 mg BID): 1.5 to 1.6 µg/mL | range of trough concentrations ([4]; 500 mg BID): 1.8 to 2.0 µg/mL | range of trough concentrations ([4]; 600 mg BID): 1.6 to 2.1 µg/mL | dose proportionality of plasma exposure ([4]; 400-600 mg BID): approximately dose proportional | Cmax and AUC at steady state (days 1 and 21) relative to day −7 ([4]; all dose levels): two to three times higher | Cmin, mean (±SD) ([4]; first administration, day −7, 400 mg BID, n 3): 200 ± 100 ng/mL | Cmin, mean (±SD) ([4]; first administration, day −7, 500 mg BID, n 3): 400 ± 100 ng/mL | Cmin, mean (±SD) ([4]; first administration, day −7, 600 mg BID, n 3): 300 ± 200 ng/mL | AUC(0-t) ([4]; 400 mg): 3400 ± 800 ng·h/mL | Tmax ([4]; 400 mg, first administration, day −7, 400 mg BID, n 3): 3.4 ± 0.7 h | AUC(0-t) ([4]; 500 mg): 4700 ± 1900 ng·h/mL | Cmax ([4]; 500 mg): 900 ± 600 ng/mL | Tmax ([4]; 500 mg, steady state, day 21, with bevacizumab, 500 mg BID, n 3): 2 ± 1 h | AUC(0-t) ([4]; 600 mg): 4900 ± 1600 ng·h/mL | Cmax ([4]; 600 mg): 1000 ± 200 ng/mL | Tmax ([4]; 600 mg, first administration, day −7, 600 mg BID, n 3): 3.4 ± 1.2 h | Tmax [4, 6]: 4.6 ± 2.9 h | Tmax [4, 7]: 1.7 ± 1.2 h | Tmax [4, 8]: 3 ± 1 h | CmaxSS, mean (±SD) [4, 6]: 2400 ± 200 ng/mL | CminSS, mean (±SD) [4, 6]: 1400 ± 300 ng/mL | Ctrough, mean (±SD) [4, 6]: 1600 ± 100 ng/mL | CmaxSS, mean (±SD) [4, 7]: 2600 ± 500 ng/mL | CminSS, mean (±SD) [4, 7]: 1600 ± 700 ng/mL | Ctrough, mean (±SD) [4, 7]: 1800 ± 700 ng/mL | CmaxSS, mean (±SD) [4, 8]: 2600 ± 500 ng/mL | CminSS, mean (±SD) [4, 8]: 1400 ± 300 ng/mL | Ctrough, mean (±SD) [4, 8]: 1600 ± 100 ng/mL | CmaxSS, mean (±SD) [4, 9]: 2600 ± 900 ng/mL | CminSS, mean (±SD) [4, 9]: 1300 ± 400 ng/mL | Ctrough, mean (±SD) [4, 9]: 1500 ± 300 ng/mL | CmaxSS, mean (±SD) [4, 10]: 2300 ± 400 ng/mL | CminSS, mean (±SD) [4, 10]: 1500 ± 500 ng/mL | Ctrough, mean (±SD) [4, 10]: 2000 ± 600 ng/mL | CmaxSS, mean (±SD) [4, 11]: 2500 ± 1300 ng/mL | CminSS, mean (±SD) [4, 11]: 1600 ± 1200 ng/mL | Ctrough, mean (±SD) [4, 11]: 2100 ± 300 ng/mL | maximum tolerated dose (MTD) ([5]; BID, combined with bevacizumab 15 mg/kg d1 q21d): 500 mg | safety concerns from the combination of rucaparib and bevacizumab ([5]; all dose cohorts): no new safety concerns | Anemia, grade 1: number of patients with an event [5, 12]: 1 | Arthralgia, grade 1: number of patients with an event [5, 12]: 2 (2) | Arthralgia, grade 1: number of total events [5, 12]: 2 (2) | Cutaneous erythema, grade 1: number of patients with an event [5, 12]: 1 | Fatigue, grade 1: number of patients with an event [5, 12]: 1 | Feet paresthesia, grade 1: number of patients with an event [5, 12]: 1 | Genital herpes, grade 1: number of patients with an event [5, 12]: 1 | Genital herpes, grade 2: number of patients with an event [5, 12]: 1 | Headache, grade 1: number of patients with an event [5, 12]: 1 | Mucosal dryness, grade 1: number of patients with an event [5, 12]: 1 | Nausea, grade 1: number of patients with an event [5, 12]: 1 | Neuropathy, grade 1: number of patients with an event [5, 12]: 1 | Transaminases increase, grade 1: number of patients with an event [5, 12]: 1 | dose-limiting toxicities (DLTs) ([5]; rucaparib 400 mg BID + bevacizumab 15 mg/kg d1 q21d): No DLTs | Abdominal pain, grade 1: number of patients with an event [5, 13]: 1 | Arthralgia, grade 1: number of patients with an event [5, 13]: 1 | Bleeding gums, grade 1: number of patients with an event [5, 13]: 1 | Diarrhea, grade 1: number of patients with an event [5, 13]: 1 | Diarrhea, grade 1: number of total events [5, 13]: 3 | Dysgeusia, grade 1: number of patients with an event [5, 13]: 1 | Dysgeusia, grade 2: number of patients with an event [5, 13]: 1 | Fatigue, grade 1: number of patients with an event [5, 13]: 1 | Flushes, grade 1: number of patients with an event [5, 13]: 1 | High cholesterol, grade 1: number of patients with an event [5, 13]: 1 | High cholesterol, grade 2: number of patients with an event [5, 13]: 1 | Hypertension, grade 2: number of patients with an event [5, 13]: 3 (3) | Hypertension, grade 2: number of total events [5, 13]: 3 (3) | Insomnia, grade 2: number of patients with an event [5, 13]: 1 | Nausea, grade 1: number of patients with an event [5, 13]: 2 (2) | Nausea, grade 1: number of total events [5, 13]: 2 (2) | Transaminases increase, grade 1: number of patients with an event [5, 13]: 1 | Vomiting, grade 1: number of patients with an event [5, 13]: 1 | dose-limiting toxicities (DLTs) ([5]; rucaparib 500 mg BID + bevacizumab 15 mg/kg d1 q21d): No DLTs | ALT increase, grade 2: number of patients with an event [5, 14]: 1 | ALT increase, grade 3: number of patients with an event [5, 14]: 1 | AST increase, grade 2: number of patients with an event [5, 14]: 1 | AST increase, grade 3: number of patients with an event [5, 14]: 1 | Abdominal pain, grade 1: number of patients with an event [5, 14]: 1 | Arthralgia, grade 1: number of patients with an event [5, 14]: 1 | Arthralgia, grade 2: number of patients with an event [5, 14]: 1 | Constipation, grade 2: number of patients with an event [5, 14]: 1 | Depression, grade 1: number of patients with an event [5, 14]: 1 | Depression, grade 1: number of total events [5, 14]: 2 | Depression, grade 2: number of patients with an event [5, 14]: 1 | Depression, grade 3: number of patients with an event [5, 14]: 1 | Diarrhea, grade 1: number of patients with an event [5, 14]: 1 | Dysgeusia, grade 1: number of patients with an event [5, 14]: 1 | Epigastralgia, grade 1: number of patients with an event [5, 14]: 1 | Fatigue, grade 1: number of patients with an event [5, 14]: 1 | Fever, grade 2: number of patients with an event [5, 14]: 1 | Hallucination, grade 3: number of patients with an event [5, 14]: 1 | Headache, grade 1: number of patients with an event [5, 14]: 1 | Lack of appetite, grade 1: number of patients with an event [5, 14]: 1 | Limb pain, grade 1: number of patients with an event [5, 14]: 1 | Mucositis, grade 1: number of patients with an event [5, 14]: 1 | Nausea, grade 1: number of patients with an event [5, 14]: 3 | Nausea, grade 1: number of total events [5, 14]: 4 | Nausea, grade 2: number of patients with an event [5, 14]: 1 | Nausea, grade 2: number of total events [5, 14]: 3 | Neutrophils decreased, grade 2: number of patients with an event [5, 14]: 1 | Skin bruises, grade 1: number of patients with an event [5, 14]: 1 | Stranguria, grade 1: number of patients with an event [5, 14]: 1 | Toothache, grade 1: number of patients with an event [5, 14]: 1 | patients affected by DLTs ([5]; rucaparib 600 mg BID + bevacizumab 15 mg/kg d1 q21d): two out of three patients
